{"source": "ChEMBL document CHEMBL1828520", "about": "“Anti-AIDS agents 86. Synthesis and anti-HIV evaluation of 2',3'-seco-3'-nor DCP and DCK analogues” (Eur J Med Chem, 2011)", "note": "pEC50: −log10 of the molar value."}
{"tested_on": "Human immunodeficiency virus 1", "experiment": "Antiviral activity against HIV1 RTMDR in human […] cells after 48 hrs by luciferase reporter gene assay", "format": "functional, organism-based", "conditions": "Human immunodeficiency virus 1, RTMDR", "how_it_was_run": "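Single-round infection of TZM-bl cells with 200 TCID50 virus plus test sample in eight fourfold dilutions; 48 h incubation, then Bright Glo luciferase read. Highest tested concentration 20 μM.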"}
{"smiles": "CCOc1ccc2c(=O)cc(CC)oc2c1CN1CCN(C(=O)C(=O)c2cccs2)CC1", "pEC50": 4.77}
{"smiles": "CCOc1ccc2c(=O)cc(CC)oc2c1CN1CCN(C(=O)C(=O)c2ccccc2)CC1", "pEC50": 4.79}
{"smiles": "CCOc1ccc2c(=O)cc(CC)oc2c1CN1CCN(C(=O)C(=O)c2c[nH]c3ccccc23)CC1", "pEC50": "< 4.69"}
{"smiles": "CCc1cc(=O)c2ccc3c(c2o1)[C@@H](OC(=O)C12CCC(C)(C(=O)O1)C2(C)C)[C@@H](OC(=O)C12CCC(C)(C(=O)O1)C2(C)C)C(C)(C)O3", "note": "(some centres not stated)", "pEC50": 6.70}
{"tested_on": "not listed separately", "experiment": "Ratio of CC50 for human TZM-bl cells to EC50 for HIV 1 NL4-3 infected in human TZM-bl cells", "conditions": "not given"}
{"smiles": "CCOc1ccc2c(=O)cc(CC)oc2c1CN1CCN(C(=O)C(=O)c2ccccc2)CC1", "Ratio CC50/EC50": ">1.33"}
{"smiles": "CCc1cc(=O)c2ccc(OCc3cccc(C(=O)OC)c3)c(COC(=O)C34CCC(C)(C(=O)O3)C4(C)C)c2o1", "note": "(configuration not stated)", "Ratio CC50/EC50": 39.2}
{"smiles": "CCc1cc(=O)c2ccc(OCc3cc(OC)cc(OC)c3)c(COC(=O)C34CCC(C)(C(=O)O3)C4(C)C)c2o1", "note": "(configuration not stated)", "Ratio CC50/EC50": 1.64}
{"smiles": "CCc1cc(=O)c2ccc3c(c2o1)[C@@H](OC(=O)C12CCC(C)(C(=O)O1)C2(C)C)[C@@H](OC(=O)C12CCC(C)(C(=O)O1)C2(C)C)C(C)(C)O3", "note": "(some centres not stated)", "Ratio CC50/EC50": 118.75}
{"tested_on": "not listed separately", "experiment": "Chemical stability of the compound in 1% HCl assessed as compound remaining at 30 min by HPLC analysis", "format": "physicochemical", "conditions": "read-out: Stability", "how_it_was_run": "(§1)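 Compound (1 mg) dissolved in MeOH (0.5 mL), 1% HCl (0.2 mL) added, shaken at room temperature. Remaining compound measured by reversed-phase HPLC (ODS2 column, 30% water/70% MeOH) as area % purity at the stated time.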", "units": {"remaining at 0.5 h": "%"}}
{"smiles": "Cc1cc(=O)oc2c3c(ccc12)OC(C)(C)[C@H](OC(=O)[C@@]12CC[C@@](C)(C(=O)O1)C2(C)C)[C@@H]3OC(=O)[C@@]12CC[C@@](C)(C(=O)O1)C2(C)C", "remaining at 0.5 h": 64}
{"smiles": "CCc1cc(=O)c2ccc3c(c2o1)[C@@H](OC(=O)C12CCC(C)(C(=O)O1)C2(C)C)[C@@H](OC(=O)C12CCC(C)(C(=O)O1)C2(C)C)C(C)(C)O3", "note": "(some centres not stated)", "remaining at 0.5 h": 91}
{"tested_on": "not listed separately", "experiment": "Ratio of CC50 for human TZM-bl cells to EC50 for HIV 1 RTMDR infected in human TZM-bl cells", "conditions": "not given"}
{"smiles": "CCOc1ccc2c(=O)cc(CC)oc2c1CN1CCN(C(=O)C(=O)c2cccs2)CC1", "Ratio CC50/EC50": 1.3}
{"smiles": "CCOc1ccc2c(=O)cc(CC)oc2c1CN1CCN(C(=O)C(=O)c2ccccc2)CC1", "Ratio CC50/EC50": ">1.37"}
{"smiles": "CCc1cc(=O)c2ccc3c(c2o1)[C@@H](OC(=O)C12CCC(C)(C(=O)O1)C2(C)C)[C@@H](OC(=O)C12CCC(C)(C(=O)O1)C2(C)C)C(C)(C)O3", "note": "(some centres not stated)", "Ratio CC50/EC50": 71.25}
{"tested_on": "not listed separately", "experiment": "Cytotoxicity against human TZM-bl cells assessed as cell viability", "format": "cell-based", "conditions": "not given", "how_it_was_run": "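TZM-bl cells (1 × 10^5 cells/mL) exposed to various compound concentrations in parallel with the antiviral assay timing. Averaged from at least three independent experiments.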", "units": {"CC50": "µM"}}
{"smiles": "CCOc1ccc2c(=O)cc(CC)oc2c1CN1CCN(C(=O)C(=O)c2cccs2)CC1", "CC50": "> 22"}
{"smiles": "CCOc1ccc2c(=O)cc(CC)oc2c1CN1CCN(C(=O)C(=O)c2ccccc2)CC1", "CC50": "> 22.3"}
{"smiles": "CCOc1ccc2c(=O)cc(CC)oc2c1CN1CCN(C(=O)C(=O)c2c[nH]c3ccccc23)CC1", "CC50": "> 20.5"}
{"smiles": "CCc1cc(=O)c2ccc(OCc3cccc(C(=O)OC)c3)c(COC(=O)C34CCC(C)(C(=O)O3)C4(C)C)c2o1", "note": "(configuration not stated)", "CC50": "> 36.5"}
{"smiles": "CCc1cc(=O)c2ccc(OCc3cc(OC)cc(OC)c3)c(COC(=O)C34CCC(C)(C(=O)O3)C4(C)C)c2o1", "note": "(configuration not stated)", "CC50": "> 36.3"}
{"smiles": "CCc1cc(=O)c2ccc3c(c2o1)[C@@H](OC(=O)C12CCC(C)(C(=O)O1)C2(C)C)[C@@H](OC(=O)C12CCC(C)(C(=O)O1)C2(C)C)C(C)(C)O3", "note": "(some centres not stated)", "CC50": 14.2}
{"tested_on": "not listed separately", "experiment": "Chemical stability of the compound in 1% HCl assessed as compound remaining at 1 min by HPLC analysis", "format": "physicochemical", "conditions": "read-out: Stability", "how_it_was_run": "as §1", "units": {"remaining at […]": "%"}}
{"smiles": "Cc1cc(=O)oc2c3c(ccc12)OC(C)(C)[C@H](OC(=O)[C@@]12CC[C@@](C)(C(=O)O1)C2(C)C)[C@@H]3OC(=O)[C@@]12CC[C@@](C)(C(=O)O1)C2(C)C", "remaining at […]": 100}
{"smiles": "CCc1cc(=O)c2ccc3c(c2o1)[C@@H](OC(=O)C12CCC(C)(C(=O)O1)C2(C)C)[C@@H](OC(=O)C12CCC(C)(C(=O)O1)C2(C)C)C(C)(C)O3", "note": "(some centres not stated)", "remaining at […]": 100}
{"tested_on": "Human immunodeficiency virus 1", "experiment": "Antiviral activity against HIV 1 NL4-3 infected in human TZM-bl cells after 48 hrs by luciferase reporter gene assay", "format": "functional, organism-based", "conditions": "Human immunodeficiency virus 1, NL4-3, TZM-bl", "how_it_was_run": "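Single-round infection of TZM-bl cells with HIV-1 NL4-3 at 200 TCID50, in the presence of eight fourfold serial dilutions of compound. After 48 h, luciferase was read as RLU. Highest concentration tested was 20 μM.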"}
{"smiles": "CCOc1ccc2c(=O)cc(CC)oc2c1CN1CCN(C(=O)C(=O)c2cccs2)CC1", "pEC50": "< 4.66"}
{"smiles": "CCOc1ccc2c(=O)cc(CC)oc2c1CN1CCN(C(=O)C(=O)c2ccccc2)CC1", "pEC50": 4.78}
{"smiles": "CCOc1ccc2c(=O)cc(CC)oc2c1CN1CCN(C(=O)C(=O)c2c[nH]c3ccccc23)CC1", "pEC50": "< 4.69"}
{"smiles": "CCc1cc(=O)c2ccc(OCc3cccc(C(=O)OC)c3)c(COC(=O)C34CCC(C)(C(=O)O3)C4(C)C)c2o1", "note": "(configuration not stated)", "pEC50": 6.03}
{"smiles": "CCc1cc(=O)c2ccc(OCc3cc(OC)cc(OC)c3)c(COC(=O)C34CCC(C)(C(=O)O3)C4(C)C)c2o1", "note": "(configuration not stated)", "pEC50": 4.65}
{"smiles": "CCc1cc(=O)c2ccc3c(c2o1)[C@@H](OC(=O)C12CCC(C)(C(=O)O1)C2(C)C)[C@@H](OC(=O)C12CCC(C)(C(=O)O1)C2(C)C)C(C)(C)O3", "note": "(some centres not stated)", "pEC50": 6.92}
